# High-throughput results from PubChem.
# Ec RNAP inh: Escherichia coli RNA polymerase inhibition | P0A8V2 | E. coli RNA polymerase, fluorescence transcription assay | inhibition, %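 (tested at 10 µM)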 | actives 0.2% (n = 62,000) | AID 559; in the data active = inhibition above about 20%;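 also: 0% = enzyme without compound and 100% = no enzyme blank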
# Cdc25B inh: human M-phase inducer phosphatase 2 inhibition | recombinant Cdc25B, OMFP fluorescence Ex485/Em525 | inhibition, %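 (compounds tested at 10 µM final in the well)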 | actives 0.1% (n = 65,000) | AID 368; in the data active = inhibition above about 50%
# Target sequence (P30305 whole entry, looked up): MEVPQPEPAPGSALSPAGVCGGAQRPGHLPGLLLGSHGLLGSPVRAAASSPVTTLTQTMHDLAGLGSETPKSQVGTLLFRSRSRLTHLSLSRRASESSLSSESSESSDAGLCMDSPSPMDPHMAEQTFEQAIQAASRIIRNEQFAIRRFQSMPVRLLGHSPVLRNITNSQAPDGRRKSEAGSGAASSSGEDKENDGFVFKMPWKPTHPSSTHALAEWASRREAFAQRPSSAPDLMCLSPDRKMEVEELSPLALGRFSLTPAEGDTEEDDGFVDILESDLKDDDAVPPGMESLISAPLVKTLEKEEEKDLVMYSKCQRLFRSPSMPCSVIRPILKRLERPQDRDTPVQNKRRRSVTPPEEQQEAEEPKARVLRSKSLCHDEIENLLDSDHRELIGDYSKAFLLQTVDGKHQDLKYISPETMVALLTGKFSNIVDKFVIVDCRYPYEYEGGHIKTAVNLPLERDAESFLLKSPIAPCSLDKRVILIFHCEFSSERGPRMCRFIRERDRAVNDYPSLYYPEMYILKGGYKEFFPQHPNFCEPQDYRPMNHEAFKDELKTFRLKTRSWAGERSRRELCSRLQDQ
# MKP-1 inh: human dual specificity phosphatase 1 inhibition. inhibition, %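 (compounds tested at a single concentration somewhere between 10 and 100 µM)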. recombinant MKP-1, OMFP hydrolysis fluorescence. actives 0.15% (n = 65,000). P28562;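 active = inhibition above about 50%, limit read from the data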;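 also: 0% = DMSO max control wells and 100% = wells with enzyme stopped by NaOH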
# BAP1 inh: blocks human BAP1 ubiquitin-AMC hydrolysis | Q92560 | recombinant BAP1, Ub-AMC hydrolysis fluorescence kinetic; hits give low values | calls only at 20 µM | actives 0.48% (n = 72,000);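 active = activity remaining at or below 50% of control, provided the compound also passes the data quality filters; inactive = the rest, including low values that fail the filters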;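 also: 100% = DMSO wells rate and 0% = substrate alone blank rate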
# Hsp90 inh: displaces geldanamycin probe from tumor Hsp90 | inhibition, % at 30 µM | P07900 | NCI-N417 lysate Hsp90, Cy3B-geldanamycin FP displacement | actives 0.35% (n = 64,000);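 active = inhibition above 50%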;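 also: 0% = tracer plus lysate wells and 100% = tracer alone without lysate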
# Ecoli tolC: E. coli tolC mutant growth inhibition. E. coli BW25113 tolC mutant growth, OD615. growth inhibition, % at 10 µM (by protocol). actives 2.2% (n = 65,000);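 active = growth inhibition at or above a cutoff equal to the mean over every tested compound plus 3 SD, cut at about 60% in these data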;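 also: growth measured after 20 h incubation at 37 °C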
#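 Test system: tolC-deleted E. coli BW25113; medium: LB with kanamycin 50 µg/mL; compound: single-point testing at 10 µM; incubation: 20 h compound exposure of bacteria at 37 °C; signal: OD at 615 nm; evaluation: growth inhibition in percent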
# The depositor's hits bear a star; i = inactive; ? = inconclusive; nt = no result given; + = active, no number. Rows were chosen to be rich in hits. Some 2.9% of all compounds tested hit in one or more screens of this group.
SMILES,Ec RNAP inh,Cdc25B inh,MKP-1 inh,BAP1 inh,Hsp90 inh,Ecoli tolC
O=C(c1ccco1)N1CCN(c2ncnc3c2[nH]c2ccc(Br)cc23)CC1,12,-3,8,i,-3,65*
CCOC(=O)c1ccc(Oc2nc(SC)nc(N(C)C)n2)cc1,3,-10,-6,i,-1,27
O=[N+]([O-])c1ccc(N2CCN(S(=O)(=O)c3ccccc3)CC2)c(C(F)(F)F)c1,nt,nt,nt,i,nt,nt
O=C(Nc1nnc(-c2ccccc2Cl)o1)c1cccnc1,-3,-7,20,i,-5,70*
CCOC(=O)c1c(-c2ccccc2)csc1NC(=O)C12CC3CCC1(C)C3(C)CO2 (stereo not drawn),nt,nt,nt,i,nt,nt
COc1ccc(-c2c3c(=O)n(C)c(=O)n(C)c3cn2-c2ccccc2)cc1,3,4,26,i,1,96*
COc1ccc(CN(C(=O)CN2C(=O)C(C)Oc3ccccc32)C2CCCC2)c(OC)c1 (stereo not drawn),3,17,8,i,-4,67*
COc1ccccc1C(=O)C(=O)c1ccccc1,nt,nt,nt,i,nt,nt
COc1ccccc1S(=O)(=O)Cc1ccc(C(=O)N2CCN(c3cccc(Cl)c3)CC2)o1,6,-9,30,i,-3,10
Oc1ccc(C2CNCc3sccc32)cc1O (stereo not drawn),nt,nt,nt,i,58*,nt
CC(C)CN(CC(C)C)S(=O)(=O)c1ccc(C(=O)Nc2nc3c(s2)CCc2ccccc2-3)cc1,nt,nt,nt,i,nt,nt
CCOC(=O)c1c(C)[nH]c(C)c1C(=O)Cn1nnc(-c2ccccc2C)n1,-2,6,22,i,-6,63*
Cc1ccc(NC(=O)c2cccc(C(=O)Nc3ccc(C)c(Cl)c3)c2)cc1Cl,nt,nt,nt,i,nt,nt
CN(C)S(=O)(=O)c1ccc(C(=O)N2CC(=O)Nc3ccc(Cl)cc3C2c2ccccc2)cc1 (stereo not drawn),nt,nt,nt,i,nt,nt
CCOC(=O)c1cnn(-c2nc(C)nc3sc4c(c23)CCC4)c1N,3,-12,12,i,-1,-10
Cc1cc(Cl)cc2c1NC(=O)[C@]21[C@@H]2C(=O)N(Cc3ccccc3)C(=O)[C@@H]2[C@@H]2CCCN21,33*,7,6,i,-13,28
NC[C@@H]1O[C@H](C23CC4CC(CC(C4)C2)C3)Cc2c1ccc(O)c2O,nt,nt,nt,i,78*,nt
COc1ccc(OC)c(NS(=O)(=O)c2cc(OC)ccc2OC)c1,-7,1,12,i,11,3
O=C(COc1ccccc1)Nc1cccc(-c2nnc(-c3ccccc3)o2)c1,0,12,15,+,-3,23
O=C(OCC#CCSc1nnc(-c2ccccc2)o1)c1ccco1,-4,-8,-15,i,-3,0
O=C(NC12CC3CC(CC(C3)C1)C2)c1ccccc1O,nt,-1,21,i,-2,62*
COC(=O)c1ccc(OC)c(CSc2nnc(COc3ccccc3)o2)c1,1,-15,-34,i,-3,62*
COc1ccccc1OCC(=O)Nc1ccc(S(=O)(=O)Nc2nc(C)cc(C)n2)cc1,21*,3,-1,i,-2,5
Cc1noc(C)c1COC(=O)c1cc(C)n(-c2ccccc2)c1C,6,-12,30,i,-1,93*
COCCN1C(=O)C(O)=C(C(C)=O)C1c1ccc(OC)c(OC)c1 (stereo not drawn),24*,-10,-21,i,3,-31
SMILES,Ec RNAP inh,Cdc25B inh,MKP-1 inh,BAP1 inh,Hsp90 inh,Ecoli tolC
CCC1(C)Cc2ccccc2-c2nc(NCCO)n(-c3ccccc3)c(=O)c21 (stereo not drawn),-19,21,-12,i,-5,0
CCOC(=O)C1=C(C)NC(=O)NC1c1ccccc1OC(C)C (stereo not drawn),nt,nt,nt,i,nt,nt
CCCCOc1ccc(C(=O)Nc2c3c(nn2-c2ccc(C)cc2C)CSC3)cc1,nt,nt,nt,i,nt,nt
Cc1cccc(Cn2c(=O)n(Cc3ccco3)c(=O)c3ccccc32)c1,4,-4,-2,i,0,91*
CCCCNc1ccc2cccc(O)c2n1,nt,nt,nt,i,nt,nt
COc1ccc(OC)c(NC(=O)COc2ccc(S(=O)(=O)NC(C)C)cc2)c1,21*,-6,5,i,3,0
Cc1c(CCC(=O)O)c(=O)oc2cc(O)ccc12,-185,-8,-1,nt,-1,-10
Cc1c(CCC(=O)O)c(=O)oc2cc3occ(-c4ccc(F)cc4)c3cc12,9,9,?,i,2,100*
O=C(Nc1ccc(Br)cc1)c1ccc(-c2ccccc2)cc1,nt,nt,nt,i,nt,nt
Cc1ccc(COc2cc3oc(=O)cc(C)c3cc2Cl)cc1,nt,nt,nt,i,nt,nt
COC(=O)c1cc2cc(Br)ccc2oc1=O,nt,nt,nt,i,nt,nt
c1ccc(CCc2ccccc2-c2nc(-c3cccnc3)no2)cc1,2,-37,10,nt,-9,73*
CCc1nnc(NC(=O)c2ccncc2)s1,6,4,-10,i,-1,-13
CC1=C(C(=O)OC2CCCCC2)C(c2cccc(O)c2)NC(=O)N1 (stereo not drawn),nt,nt,nt,i,nt,nt
C=CCN1CCc2c(cc(O)c(O)c2Cl)C(c2ccccc2)C1 (stereo not drawn),nt,nt,nt,i,76*,nt
Cc1ccc2c(c1)NC(=S)CC(c1ccccc1)=N2,nt,nt,nt,i,nt,nt
CN(C1CCCCC1)S(=O)(=O)c1ccc(-n2cnnn2)cc1,-7,-14,13,i,-1,-22
CCn1cc(C(=O)NCc2ccc3c(c2)OCO3)c(=O)c2cc(F)c(N3CCN(C)CC3)cc21,7,-3,20,i,4,100*
Cn1nc(-c2ccc(N3CCCCC3)c(NC(=O)c3ccco3)c2)c2ccccc2c1=O,8,-5,24,nt,-1,50
Cc1cccc(-n2ncc3c(NCc4ccc5c(c4)OCO5)ncnc32)c1,4,1,6,i,1,76*
Cc1cc(NC(=O)c2cc(Cl)ccc2Cl)no1,7,-3,-23,i,-1,-18
CCOC(=O)c1ccc(Oc2nc(NC(C)(C)C)nc(N(C)C)n2)cc1,3,-6,18,i,0,66*
COc1ccc(CN(C(=O)CN2C(=O)COc3ccccc32)C2CCCC2)c(OC)c1,7,-6,9,i,0,71*
Cc1ccc(-c2nnc3sc(CCc4ccccc4)nn23)cc1,7,0,3,nt,-5,67*
Cn1c(=O)n(CCCOc2ccc(Cl)cc2)c2ccccc21,6,-15,-1,i,-3,62*
Cc1c(Cl)cccc1NS(=O)(=O)c1ccccc1[N+](=O)[O-],nt,nt,nt,i,nt,nt
O=[N+]([O-])c1cccc(NS(=O)(=O)c2ccccc2)c1,nt,nt,nt,i,nt,nt
CCC(=O)OCC(=O)c1c(N)n(Cc2ccccc2)c(=O)n(C)c1=O,nt,0,20,i,-6,-11
CCCCCCCCCCCCCCC[C@H](O)[C@H](N)CO,nt,nt,nt,+,-1,nt
